According to ChEMBL document CHEMBL3044850, “Synthesis and biological activities of novel pyrazole oxime derivatives containing a 2-chloro-5-thiazolyl moiety” (2008):
In brackets after ≈: the same amount, converted by molar mass. Activity calls are given as the source filed them. The calls are words filed in the database; no cut-off is given here.

Tests used:
Format in all cases: functional
Alternaria solani = test: Fungicidal activity against Alternaria solani assessed as growth inhibition at 50 ug/ml at 23 degC after 3 days; conditions: for inhibition of growth at 50 µg/mL: 72 h, read-out: GI
How it was run: (§1)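 Test solutions were made at 500 µg/mL and mixed 1:9 with agar medium to give 50 µg/mL plates. A 4 mm plug from the edge of actively growing mycelium was placed at the plate centre and incubated at 23 °C. Colony diameter was measured after 3 days against a sterile water plus medium blank, in triplicate. Inhibition = [(C − T)/C] × 100%.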

Cladosporium cucumerinum = test: Fungicidal activity against Cladosporium cucumerinum assessed as growth inhibition at 50 ug/ml at 23 degC after 3 days; conditions: 72 h, read-out: GI; how it was run: as §1
Cucumis sativus = test: Growth regulation of Cucumis sativus (cucumber) seeds assessed as rhizogenesis at 10 ug/ml at 24 degC after 3 days by cucumber cotyledon test
How it was run: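 Cucumber seeds (JINKE No. 4) were germinated in the dark at 24 °C for 3 days, and cotyledons of uniform size were selected. Sample in DMF (10 µg/mL) was sprayed onto filter paper and dried, then the paper was wetted with distilled water. Ten cotyledons were incubated in the dark at 24 °C for 3 days. Rhizogenesis was counted per 10 hypocotyls, in triplicate, with a distilled-water control and Student's t test.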

Aphis medicaginis [1] = test: Insecticidal activity against Aphis medicaginis in soybean tender shoots assessed as mortality at 0.2 mg/ml treated for 5 secs measured after 48 hr
How it was run: (§2)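 Insects held at 26 °C, 60% relative humidity, 14 h photoperiod. Acetone stock at 0.5 mg/mL is diluted with water containing TW-20. Soybean tender shoots bearing 60 insects are dipped for 5 s, drained, then kept under the same conditions. Mortality is scored after 48 h relative to untreated controls, in triplicate.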

[2] = test system: Botryosphaeria berengeriana; test: Fungicidal activity against Botryosphaeria berengeriana assessed as growth inhibition at 50 ug/ml at 23 degC after 3 days; conditions: for inhibition of growth at 50 µg/mL: 72 h, read-out: GI; how it was run: as §1
Mycosphaerella arachidis = test: Fungicidal activity against Mycosphaerella arachidis assessed as growth inhibition at 50 ug/ml at 23 degC after 3 days; conditions: for inhibition of growth at 50 µg/mL: 72 h, read-out: GI; how it was run: as §1
Fusarium graminearum = test: Fungicidal activity against Fusarium graminearum assessed as growth inhibition at 50 ug/ml at 23 degC after 3 days; conditions: for inhibition of growth at 50 µg/mL: 72 h, read-out: GI
How it was run: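 Mycelial growth test in agar plates with 50 µg/mL final compound (from 500 µg/mL solution diluted into medium). A 4 mm plug from active mycelium fringe is placed centrally and incubated at 23 °C. Diameter is read after 3 days against a sterile water plus medium blank, in triplicate. Inhibition I = [(C − T)/C] × 100%.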

Tetranychus cinnabarinus = test: Insecticidal activity against Tetranychus cinnabarinus (carmine spider mite) in soybean tender shoots assessed as mortality at 0.2 mg/ml treated for 5 secs measured after 48 hr; how it was run: as §2
Aphis medicaginis [3] = test: Insecticidal activity against Aphis medicaginis in soybean tender shoots assessed as mortality at 0.5 mg/ml treated for 5 secs measured after 48 hr; how it was run: as §2
Aphis medicaginis [4] = test: Insecticidal activity against Aphis medicaginis in soybean tender shoots assessed as mortality treated for 5 secs measured after 48 hr

Structure (SMILES)	inhibition of growth at 50 µg/mL (Alternaria solani) [%]	inhibition of growth at 50 µg/mL (Cladosporium cucumerinum) [%]	Activity (Cucumis sativus) [%]	mortality at 200 µg/mL (Aphis medicaginis [1]) [%]	inhibition of growth at 50 µg/mL [2] [%]	inhibition of growth at 50 µg/mL (Mycosphaerella arachidis) [%]	inhibition of growth at 50 µg/mL (Fusarium graminearum) [%]	mortality at 200 µg/mL (Tetranychus cinnabarinus) [%]	mortality at 500 µg/mL (Aphis medicaginis [3]) [%]	growth inhibition (GI) (Alternaria solani)	mortality (Tetranychus cinnabarinus)	growth inhibition (GI) (Fusarium graminearum)	LC50 (Aphis medicaginis [4]) [µg/mL]	growth inhibition (GI) [2]	growth inhibition (GI) (Mycosphaerella arachidis)
Cc1nn(C)c(Oc2ccccc2)c1/C=N/OCc1ccc(C(=O)OC(C)(C)C)cc1 [FENPYROXYMATE]	8.3	14.5	10.6	12.4	6.7	12.5	5.2	99.7	18.4	–	–	–	–	–	–
CC(C)(C)C(=O)C(Oc1ccc(Cl)cc1)n1cncn1 (centres undefined) [TRIADIMEFON]	66.1	81.5	50.2	–	86.7	73.4	72.6	–	–	–	–	–	–	–	–
Cn1nc(C(F)(F)F)c(/C=N/OCc2cnc(Cl)s2)c1Oc1ccc(F)cc1	26.9	53.4	28.6	75.3	24.2	67.2	29	13.4	90.2	–	–	–	–	–	–
Cn1nc(C(F)(F)F)c(/C=N/OCc2cnc(Cl)s2)c1Oc1ccc(Cl)cc1	–	15.4	-34.3	84.4	32.1	11.8	36.3	–	92.3	inactive	inactive	–	–	–	–
COc1ccc(Oc2c(/C=N/OCc3cnc(Cl)s3)c(C(F)(F)F)nn2C)cc1	14.6	12.3	30.8	83.4	46.5	22.6	–	13.4	92.2	–	–	inactive	–	–	–
O=[N+]([O-])/N=C1\NCCN1Cc1ccc(Cl)nc1 [IMIDACLOPRID]	–	–	–	92.1	–	–	–	–	94.7	–	–	–	9.1 (≈ 35.6 µM)	–	–
Cc1ccc(Oc2c(/C=N/OCc3cnc(Cl)s3)c(C(F)(F)F)nn2C)cc1	34.6	15.7	43.6	85.4	21	5.9	23.8	3.4	95.3	–	–	–	–	–	–
Cn1nc(C(F)(F)F)c(/C=N/OCc2cnc(Cl)s2)c1Sc1ccc(Cl)cc1	28.8	18.9	34.7	80.4	42.4	25.8	32.6	11.3	91.4	–	–	–	26.2 (≈ 56.1 µM)	–	–
Cn1nc(C(F)(F)F)c(/C=N/OCc2cnc(Cl)s2)c1Oc1ccccc1	65.6	21.6	-12.5	20.2	30.3	8.7	22.4	11.2	41.4	–	–	–	–	–	–
Cc1ccc(Oc2c(/C=N/OCc3cnc(Cl)s3)c(C(F)(F)F)nn2C)cc1C	53.2	8.9	-23.8	61.4	26.2	32.9	31.3	6.4	71.2	–	–	–	–	–	–
Cn1nc(C(F)(F)F)c(/C=N/OCc2cnc(Cl)s2)c1Oc1ccccc1Cl	–	23.7	53.9	46.1	23.6	12.6	24.6	6.2	59.3	inactive	–	–	–	–	–
Cn1nc(C(F)(F)F)c(/C=N/OCc2cnc(Cl)s2)c1Sc1ccccc1	43.5	9.7	21.8	83.4	29.5	12.7	40.8	14.4	92.2	–	–	–	–	–	–
Cn1nc(C(F)(F)F)c(/C=N/OCc2cnc(Cl)s2)c1Oc1ccc(Cl)cc1Cl	29.2	32.3	72.3	86.3	–	42.5	24.3	7.2	97.4	–	–	–	22.9 (≈ 47.1 µM)	inactive	–
Cc1cccc(Oc2c(/C=N/OCc3cnc(Cl)s3)c(C(F)(F)F)nn2C)c1	28	31.3	22.7	82.4	45.3	11.8	33.6	2.3	93.1	–	–	–	–	–	–
Cn1nc(C(F)(F)F)c(/C=N/OCc2cnc(Cl)s2)c1Oc1ccc(Br)cc1	12.4	17.5	48.5	77.4	32.9	9.2	41.6	4.3	90.4	–	–	–	–	–	–
Cn1nc(C(F)(F)F)c(/C=N/OCc2cnc(Cl)s2)c1Oc1cccc(Cl)c1	22.9	43.1	14.2	61.2	21.7	55.3	26.7	7.4	70.4	–	–	–	–	–	–
Cc1ccccc1Oc1c(/C=N/OCc2cnc(Cl)s2)c(C(F)(F)F)nn1C	42.6	32.6	-26.8	81.3	35	10	21.2	9.3	90.4	–	–	–	–	–	–
Cn1nc(C(F)(F)F)c(/C=N/OCc2cnc(Cl)s2)c1Oc1ccc(C(C)(C)C)cc1	24.8	18.1	72.7	73.3	22.1	–	12.5	–	89.4	–	inactive	–	–	–	inactive
Cc1ccc(Cl)c(Oc2c(/C=N/OCc3cnc(Cl)s3)c(C(F)(F)F)nn2C)c1	32.3	48.5	37.9	69.2	29.8	10.1	–	17.4	83.4	–	–	inactive	–	–	–
